Assay [1] deals with Murid betaherpesvirus 2. As to the kind of experiment: Antiviral activity against rat CMV. The class given is functional, organism-based.
The subject of assay [2] is Human immunodeficiency virus. As to the kind of experiment: Antiviral activity against HIV. It counts as functional, organism-based.
For assay [3], the system named is Human gammaherpesvirus 4. Kind of assay: Antiviral activity against EBV. It counts as functional, organism-based.
The test system of assay [4] is DNA primase UL70 (Human cytomegalovirus). Kind of assay: Binding affinity to human CMV UL70 primase by immunoprecipitation assay. As to conditions: Human betaherpesvirus 5; tested as the 3H-labelled form.
The test system of assay [5] is HFF. Kind of assay: Antiviral activity against human CMV by luciferase reporter gene assay in HFF cells. The class given is functional, cell-based. Summed up: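 HFF cells (10^4/well) were rested 2 h, then infected with rhCMVLuc at MOI 1 pfu/cell. Inoculum was removed after 1 h and drug added (0.005–5 µM or 0.05–50 µM) for 48 h at 37 °C. Luciferase was read with Mg(OAc)2, 30 mM Tricine pH 7.8 and 200 µM EDTA. IC50 is 50% inhibition of hCMV DNA replication.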
A general note: A reporter such as luciferase makes a cellular process visible.

The nature of assay [6]: Ratio of antiviral activity against human CMV to rhesus CMV. The class given is functional, Cercopithecine herpesvirus 8.
Assay [7] has as its system Caviid betaherpesvirus 2. Kind of assay: Antiviral activity against guinea pig CMV. The class given is functional, organism-based.
In assay [8] the test system is Human betaherpesvirus 6. Kind of assay: Antiviral activity against HHV6. It counts as functional, organism-based.
In assay [9] the test system is Human alphaherpesvirus 1. Kind of assay: Antiviral activity against HSV. The class given is functional, organism-based.
Assay [10] deals with Murid betaherpesvirus 1. As to the kind of experiment: Antiviral activity against mouse CMV. The class given is functional, organism-based.
The subject of assay [11] is HFF. As to the kind of experiment: Antiviral activity against human CMV by dot blot assay in HFF cells. The class given is functional, cell-based. Summed up: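 Dot blot DNA replication readout. HFF cells were seeded at 2 × 10^4 cells/well and infected with rhCMVLuc, clinical isolates or wild-type virus, then incubated 72 h with drug. Cells were lysed in 0.4 N NaOH, 0.5 M EDTA, applied to membrane by microfiltration and UV-crosslinked. DNA was hybridized to a hCMV-specific 32P probe and detected by phosphorimaging.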

The subject of assay [12] is HFF. Kind of assay: Cytotoxicity against HFF cells. The settings on record: Homo sapiens. The class given is functional, cell-based. A digest of the protocol: (§1)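 HFF or Jurkat cells were seeded and compound added 3 h later. Alamar blue staining at 0, 24, 48 and 72 h, then a further 3 h incubation, with fluorescence read-out. IC50 is the concentration inhibiting cell growth by 50%.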

The test system of assay [13] is Human betaherpesvirus 5. Kind of assay: Inhibition of human CMV growth by viral yield assay. The class given is functional. A digest of the protocol: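 Viral yield: once CPE appeared, well supernatants were serially diluted 1:2 sixteen times and used to infect fresh HFF cells (10^4/well). Inoculum was removed after 1 h; cells were incubated 5–7 days until CPE. Yield was quantified and IC99.9 taken as the drug concentration giving 99.9% inhibition of replication.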

Assay [14] relates to Human betaherpesvirus 5. Kind of assay: Inhibition of human CMV growth by plaque reduction assay. It counts as functional. Summed up:
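Plaques counted after 10-day incubation of 10^5 cells infected with 1000 pfu of wild-type, clinical-isolate or resistant virus; IC99.9 is the drug amount inhibiting plaque formation by 99.9%.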
(Plaque reduction counts the foci of infection that form in a cell layer.)

Assay [15] relates to Jurkat. As to the kind of experiment: Cytotoxicity against human Jurkat cells. It counts as functional, cell-based. A digest of the protocol: as §1

The text below walks through data of ChEMBL document CHEMBL1149480, “Discovery of a novel series of inhibitors of human cytomegalovirus primase” (Bioorg Med Chem Lett, 2006).

Active and inactive are the calls of the source. The rule behind the calls is not given here. Where only a bound is given, the exact number is not on record here.

Broadly, the IC50 is the concentration that gives 50% inhibition. The low end stands for greater potency in that assay, the high end for weaker potency in that assay. For the compound `CCc1nc(N(C)Cc2ccccc2)nc(-n2ccnc2C)c1[N+](=O)[O-]`, the result in [1], in assay [1] (tested as the 3H-labelled form), in [2], in [2] (tested as the 3H-labelled form), in assay [3] and in assay [3] (tested as the 3H-labelled form) was inactive. The outcome in [7], in assay [7] (tested as the 3H-labelled form), in [8], in assay [8] (tested as the 3H-labelled form), in [9] and in [9] (tested as the 3H-labelled form) was inactive. Further, the outcome in [10] and in assay [10] (tested as the 3H-labelled form) was inactive. In addition, the outcome in assay [4] was Active. Also, half-maximal inhibition in assay [5] (IC50) required 170 nM. Also, the Selectivity ratio result in [6] was “>=10”.
With `Cc1nc(N(C)Cc2ccccc2)nc(-n2ccnc2C)c1[N+](=O)[O-]`, the outcome in [1], in assay [2], in [3], in assay [7], in [8] and in [9] was inactive. Also, the outcome in [10] was inactive. For the same compound, the IC50 is 61 nM in assay [11], > 100000 nM in [12], 39 nM in assay [5] and 25000 nM in assay [15]. Also, the Selectivity ratio entry in assay [6] is recorded as “>=10”. For the same compound, the IC100 in assay [13] is 0.2 µM; in assay [14], 0.5 µM.
As for `Cc1nc(NC2CCc3ccccc32)nc(-n2ccnc2C)c1[N+](=O)[O-]` (stereo not drawn), the result in assay [1], in assay [2], in assay [3], in assay [7], in assay [8] and in [9] was inactive. For the same compound, in assay [10], the result was inactive. Moreover, the IC50 was 53 nM in assay [11], > 100000 nM in assay [12] and 100000 nM in assay [15]. Also, the Selectivity ratio entry in assay [6] was “>=10”. In addition, the IC100 in assay [13] was 0.1 µM; in assay [14], 0.5 µM.
Turning to `Cc1nc(N(C)c2ccccc2)nc(-n2ccnc2C)c1[N+](=O)[O-]`, the outcome in [1], in assay [2], in assay [3], in [7], in [8] and in assay [9] was inactive. In addition, the result in assay [10] was inactive. In addition, the IC50 in assay [11] was 300 nM; in assay [12], 100000 nM; in assay [5], 550 nM; in [15], 80000 nM. The Selectivity ratio entry in assay [6] is on record as “>=10”. Also, the IC100 in assay [13] turned out to be 2 µM; in assay [14], 2.5 µM.
